HTR1E agonist: 5-HT1E (human) receptor agonism | AID 574 | CHO 5-HT1E Ga15 NFAT-bla reporter, FRET; 0% DMSO wells, 100% control agonist wells | activation, % at 6 µM | P28566 | hit rate 0.69% among 65,000;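 active means activation above a set limit, the screen-wide mean activation plus 3 SD, cut at about 8.5% in these data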;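 further: 100% = positive control agonist at 1 µM giving full maximal response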
5-HT1A blocker: blocks the human serotonin 5-HT1a receptor; P08908; CHO 5-HT1a Ga15 NFAT-bla reporter, antagonist mode; inhibition, % at 10 µM; hit rate 0.68% among 62,000; AID 612;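 active means inhibition above the mean of all tested compounds plus 3 SD, cut at about 43% in these data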;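 further: receptor stimulated by 5-CT agonist at 100 nM near EC80; beta-lactamase reporter measured by ratiometric fluorescence of a cleavable substrate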
Target sequence (P08908 whole entry, looked up): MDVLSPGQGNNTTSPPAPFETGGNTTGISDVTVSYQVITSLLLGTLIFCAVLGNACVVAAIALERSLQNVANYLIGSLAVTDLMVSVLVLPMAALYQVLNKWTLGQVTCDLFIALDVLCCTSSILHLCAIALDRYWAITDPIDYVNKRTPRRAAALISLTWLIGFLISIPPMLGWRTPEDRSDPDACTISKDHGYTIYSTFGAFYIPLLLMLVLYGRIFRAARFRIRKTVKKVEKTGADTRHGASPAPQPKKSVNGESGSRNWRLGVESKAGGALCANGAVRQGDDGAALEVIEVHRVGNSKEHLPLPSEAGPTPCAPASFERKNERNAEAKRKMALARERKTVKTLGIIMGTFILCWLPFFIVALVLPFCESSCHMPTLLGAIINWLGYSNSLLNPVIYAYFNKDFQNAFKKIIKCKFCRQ
Jurkat tox 60K: cytotoxic compounds reducing Jurkat cell viability; hit rate 1.2% among 56,000; Jurkat E6.1 viability, ATP luminescence, 48 h; inhibition, % at 4 µM;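 active means inhibition above the mean inhibition of all tested compounds plus 3 SD, cut at about 28% in these data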
HEK293 NFkB inh: inhibitors of the PMA/ionomycin-induced NF-kB reporter in HEK293 cells; HEK-293 NF-kB luciferase reporter, luminescence; inhibition, % at 3 µM; hit rate 0.21% among 62,000; AID 465;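 active means inhibition above the mean of all tested compounds plus 3 SD, cut at about 40% in these data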;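 further: 0% = stimulated DMSO wells and 100% = 10 µM reference inhibitor 5653914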
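Reagent: PMA plus ionomycin mix as NF-kB-activating stimulus. Assay system: NF-kB luciferase reporter HEK-293 cells. Technique: luminescence from luciferase substrate reagent. Incubation: 1 h compound pre-incubation, 16 h PMA/ionomycin at 37 °C. Benchmarks: DMSO only as uninhibited control, 10 µM reference inhibitor as full inhibition. Repeats: tested once.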
5HT1a ag: activates the human 5-HT1a serotonin receptor; P08908; CHO 5-HT1a Ga15 NFAT-bla reporter, FRET ratio; 0% basal, 100% maximal reference agonist; activation, % at 10 µM; hit rate 0.56% among 65,000; AID 567;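 active means activation above the screen-wide mean activation plus 3 SD, cut at about 19% in these data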;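 further: 0% = DMSO wells and 100% = 5-CT at EC100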
HTR1E antagonist: 5-HT1E (human) receptor antagonism; P28566; inhibition, % at 6 µM; hit rate 0.99% among 65,000; CHO 5-HT1E Ga15 NFAT-bla reporter, FRET, antagonist;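 active means inhibition above a set limit, the mean inhibition across every tested compound plus 3 SD, cut at about 29% in these data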;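 further: signal is the 460 over 535 nm emission ratio of beta-lactamase substrate; 0% = agonist plus DMSO wells and 100% = wells without agonist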
* marks the source's active call; other numbers are inactive results; x = no result given. Shown are actives, neighbours in structure and some others; about 3.3% of the full set was active somewhere.

SMILES | HTR1E agonist | 5-HT1A blocker | Jurkat tox 60K | HEK293 NFkB inh | 5HT1a ag | HTR1E antagonist
CC(=O)c1c(C)[nH]c(C(=O)OCC(=O)Nc2cc(C(F)(F)F)ccc2N2CCOCC2)c1C | 0.4 | 6.6 | 13.3 | 20.2 | -0.3 | 4.4
Cc1ccc2occ(CN3CCN(c4ccccc4)CC3)c(=O)c2c1 | 7.3 | 0.5 | 2.5 | 9.0 | -3.9 | -10.7
Cc1oc(-c2cccc(Cl)c2)nc1CN1CCCC(C(=O)NCCCN2CCOCC2)C1 (configuration not stated) | -0.3 | 16.3 | 4.4 | -12.7 | 30.2* | 6.3
O=C(c1nc(-c2ccccc2)n(-c2ccccc2)n1)N1CCN(S(=O)(=O)c2ccccc2)CC1 | 0.6 | -6.6 | -7.1 | 21.2 | 0.5 | 5.7
COc1ccc(CCNc2nc(C)nc3c2oc2ccccc23)cc1OC | -0.7 | 11.1 | x | 21.0 | -0.3 | 7.9
CCOC(=O)c1c(C)c(C(=O)Nc2ccc3c(c2)OCO3)c(C)n1C | -0.2 | 19.6 | -0.3 | 1.2 | -1.9 | 3.8
Cc1cc(=O)oc(C)c1C(=O)NCCCN1CCN(c2ccccc2F)CC1 | 27.9* | 77.3* | x | 17.6 | 0.9 | 23.5
CC1(C(=O)N(c2ccccc2)C(C(=O)NC2CCCC2)c2ccccn2)CC(=O)N=C2C=CC=CN21 (configuration not stated) | 0.3 | 3.1 | 1.6 | 10.7 | -3.4 | -0.8
CCCCN(CC)CCCNC(=O)c1cc2c(=O)n(C)c3ccccc3c2n1C | 17.2* | -3.2 | -6.7 | 10.8 | -1.9 | -2.5
CCn1c(=O)cc(SCC(=O)NCCCN2CCN(c3ccc(F)cc3)CC2)c2ccccc21 | 0.5 | 46.6* | x | 12.9 | 3.7 | -8.0
CC(C)OCCCNc1ncnc2c1[nH]c1ccccc12 | 0.8 | 25.8 | 67.3* | 13.6 | -0.9 | 12.3
Cn1nc(CC(=O)N2CCN(c3ccccc3)CC2)c2ccccc2c1=O | -0.3 | 6.8 | 0.0 | -2.1 | -3.0 | 7.9
Cc1cc(C)n2nc(SCC(=O)c3cc(C)n(-c4cc(C)on4)c3C)nc2n1 | 0.2 | 3.3 | 33.2* | 17.2 | 5.2 | 18.4
Cc1onc(-c2ccccc2Cl)c1C(=O)N1CCN(c2cccc(Cl)c2)CC1 | 0.9 | 30.1 | 60.6* | 28.9 | 1.1 | 29.5*
CCCCCCc1ccc(-c2ncc(N)cn2)cc1 | -0.1 | 8.6 | 51.2* | -31.4 | -1.4 | 3.1
Cc1csc(NC(=O)c2sc3nc(-c4cccs4)ccc3c2N)n1 | 0.9 | 13.0 | -7.0 | 54.3* | -0.1 | 4.7
CCN1CC=C2C(C#N)=C(N)C(C#N)(C#N)C(c3cc(Cl)ccc3Cl)C2C1 (configuration not stated) | 1.0 | -4.0 | -1.6 | 3.8 | 5.6 | 3.5
COc1ccc(Cl)cc1NC(=O)CN1CCC(n2nnc3ccccc32)CC1 | 0.8 | -5.9 | 11.0 | 21.3 | -0.1 | -0.1
COc1ccccc1CC(=O)N1CCN(c2cccc(C(F)(F)F)c2)CC1 | 0.4 | 2.5 | 14.6 | 12.4 | 2.2 | 3.8
CSc1ncccc1C(=O)OCC(=O)NC1CCS(=O)(=O)C1 (configuration not stated) | -0.6 | -1.5 | -6.5 | 7.8 | 20.9* | 8.2
O=C(NCCC1=CCCCC1)C1CCCN(c2nc3ccccc3o2)C1 (configuration not stated) | 0.8 | 18.0 | -8.0 | 13.5 | 1.6 | -12.9
COC(=O)CNc1nc(C2CC2)nc2c1nnn2Cc1ccccc1Cl | -0.1 | 5.0 | 11.4 | 4.0 | -2.2 | 11.4
CCOC(=O)Nc1nc(C)c(C(=O)N(C)C)s1 | -0.2 | 2.9 | -2.8 | 8.7 | -1.4 | 0.7
Cc1ccc(C(=O)CC2(O)C(=O)N(Cc3ccccc3Cl)c3ccccc32)o1 (configuration not stated) | 15.7* | -2.5 | 7.5 | 9.5 | 0.3 | 7.6
COc1cc2c(cc1OC)CN(Cc1ccc(OC)c(C)c1OC)CC2 | -2.5 | 41.1 | 15.5 | 13.0 | 1.1 | 11.8
SMILES | HTR1E agonist | 5-HT1A blocker | Jurkat tox 60K | HEK293 NFkB inh | 5HT1a ag | HTR1E antagonist
CCN(CC)C(=O)c1cn(CC)c(=O)c2cc(OC)c(OC)cc12 | -1.4 | -5.4 | x | 0.8 | -1.4 | -0.9
COc1cccc(N2CCN(Cc3coc4c(Cl)cc(Cl)cc4c3=O)CC2)c1 | 31.9* | -1.3 | -3.4 | 14.5 | 0.9 | -4.3
O=C(NCCCN1CCN(c2cccc(Cl)c2)CC1)c1ccc(N2CCCC2=O)cc1 | 8.2 | 46.2* | x | 16.7 | 15.4 | -5.7
Cc1cccc(OCCCCCn2ccnc2)c1 | 0.0 | -2.0 | 1.7 | 7.0 | -1.7 | -12.3
O=C(O)CCCC(=O)Nc1nc(-c2ccc(F)cc2)cs1 | 1.1 | -3.7 | -9.3 | -4.9 | -1.1 | -3.9
Oc1c(CN2CCOCC2)cc(COCc2ccccc2)c2cccnc12 | 0.9 | 17.4 | 53.9* | 32.6 | -0.9 | 42.6*
CCCc1nc(N)c(C#N)c(-c2ccco2)c1CC | 0.9 | 19.3 | 2.2 | 8.0 | 0.5 | 20.4
Cc1sc2c(c1C)CN(Cc1ccco1)CN2C(=O)c1ccccc1 | -0.5 | 0.0 | -6.9 | 0.4 | -2.2 | -8.4
N=c1c2c(-c3ccccc3)c(-c3ccccc3)n(Cc3ccccc3)c2ncn1CCCn1ccnc1 | 0.1 | x | x | x | 2.4 | -15.7
c1ccc(N2CCN(Cc3cn4cccnc4n3)CC2)cc1 | 58.8* | -2.6 | -4.7 | -7.6 | -1.4 | 6.9
c1ccc(OCCn2cnc3ccccc32)cc1 | -0.6 | -4.1 | -5.8 | 10.5 | 0.3 | 0.7
COC(=O)c1ccc(NC(=O)c2ccc(N(C)S(C)(=O)=O)cc2)cc1 | 0.5 | 3.8 | 30.9* | 26.5 | -1.5 | 3.1
COc1ccc(-c2csc(/C(C#N)=C(\O)CSc3nccn3C)n2)cc1OC | -0.6 | 1.7 | 0.2 | 1.4 | -1.3 | -6.4
COc1ccc(N2CCN(S(=O)(=O)c3cccs3)CC2)cc1 | 0.2 | -3.1 | -2.1 | 3.6 | 26.2* | 1.7
Cc1nn(-c2ccccn2)c2c1C(c1ccsc1)C1=C(CCCC1=O)N2 (configuration not stated) | -0.3 | -6.4 | 3.7 | 9.9 | 2.2 | 35.4*
COc1ccc(Cc2nnc(-c3cccc(C)c3)o2)cc1OC | 0.0 | 12.5 | 8.9 | -0.8 | -0.8 | 8.7
O=P(O)(CN1CCCCC1)C1CCCCC1O (configuration not stated) | 0.6 | -0.1 | 2.9 | 6.3 | -2.3 | -13.8
O=C(CNS(=O)(=O)c1ccc(Br)s1)NCC1COc2ccccc2O1 (configuration not stated) | -0.1 | 9.1 | 2.5 | 10.4 | -1.3 | 11.0
Fc1cc(Br)ccc1Nc1nc2ccccc2n2nnnc12 | 15.1* | -15.6 | 3.9 | 1.0 | 2.8 | -10.9
COC(=O)Nc1nc(C)c(C(=O)N(C)C)s1 | -0.6 | 2.5 | 1.4 | 13.4 | 19.4* | -2.3
COc1ccccc1N1CCN(C2=CC(=O)CCC2)CC1 | 32.5* | 18.3 | x | -3.0 | 5.9 | 0.5
COC(=O)c1sc(=S)sc1C(=O)OC | -0.1 | 15.3 | -8.1 | -1.1 | -0.7 | 3.0
